This is a sample that favours compounds with a hit; in the whole collection about 6.7% have one here.
CHOP inh: inhibitors of CHOP induction in ER stress response; AID 2732; inhibition, % at 10 µM; 220,000 tested, 3.8% active; CHO-K1 CHOP-promoter luciferase, tunicamycin-induced, 15-18 h;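 active = compounds that reduced the stress-induced luciferase reporter signal by more than about 70% of percent inhibition, limit read from the data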;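 note: 0% = tunicamycin plus vehicle and 100% = wells without tunicamycin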
CSC inhib: cancer stem cell inhibition | cancer stem cell-like cells viability, luminescence | inhibition, % at 7.5 µM | 300,000 tested, 1.1% active; in the data active = inhibition above about 75%; tested in HMLE shEcad cells
Beta cell apopt: beta cell apoptosis inhibition; INS-1E cytokine-induced death, ATP luminescence, 48 h; percent of positive-control rescue, neutral wells zero; protection from apoptosis, % (no concentration beside the values); 300,000 tested, 0.8% active;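 active = Every replicate reaches about 75%, or at least half do and their mean reaches it too, limit read from the data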;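 note: 0% = cytokine-treated negative control wells and 100% = positive control rescue; higher means more ATP so stronger rescue from cytokine killing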
T cruzi inh: blocks replication of Trypanosoma cruzi | T. cruzi beta-gal in NIH3T3, luminescence, 90 h | inhibition, % (no concentration beside the values) | 300,000 tested, 1.4% active;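 active = mean inhibition across valid replicates above about 55%, limit read from the data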;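 note: signal also drops with host cell toxicity which is not excluded here; 0% = plate median of DMSO wells and 100% = zero luminescence signal; higher percent means less beta-gal luminescence so fewer parasites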
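compound dosing = single 50 nL compound addition per well in DMSO | material = NIH/3T3 host cells with β-galactosidase reporter T. cruzi | input = 5,000 host fibroblasts per well | timing = ≥90 h infection period, 3 h prior cell attachment | read-out basis = percent inhibition of parasite-derived β-gal signal | detection = GalScreen β-gal luminescence, detergent lysis, 60 min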
NR3A LBD binder: NR3A (human) ligand-binding domain modulation. NR3A LBD differential scanning fluorimetry, Tm shift; 0% = protein alone, 100% = glycine-bound protein. 340,000 tested, 2.5% active. Tm shift relative to glycine control, % at 25 µM;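 active = melting temperature shift of at least 10% of the positive control shift, at one fixed dose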
PREPL inh: inhibits the human prolyl oligopeptidase-like enzyme; Q4J6C6; recombinant PREPL, fluorescence polarization activity-based probe; inhibition, % at 5.96 µM; 320,000 tested, 0.68% active; AID 2751; in the data active = inhibition above about 43%;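 note: 0% = enzyme with DMSO and 100% = wells lacking enzyme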
Target sequence (Q4J6C6 whole entry, looked up): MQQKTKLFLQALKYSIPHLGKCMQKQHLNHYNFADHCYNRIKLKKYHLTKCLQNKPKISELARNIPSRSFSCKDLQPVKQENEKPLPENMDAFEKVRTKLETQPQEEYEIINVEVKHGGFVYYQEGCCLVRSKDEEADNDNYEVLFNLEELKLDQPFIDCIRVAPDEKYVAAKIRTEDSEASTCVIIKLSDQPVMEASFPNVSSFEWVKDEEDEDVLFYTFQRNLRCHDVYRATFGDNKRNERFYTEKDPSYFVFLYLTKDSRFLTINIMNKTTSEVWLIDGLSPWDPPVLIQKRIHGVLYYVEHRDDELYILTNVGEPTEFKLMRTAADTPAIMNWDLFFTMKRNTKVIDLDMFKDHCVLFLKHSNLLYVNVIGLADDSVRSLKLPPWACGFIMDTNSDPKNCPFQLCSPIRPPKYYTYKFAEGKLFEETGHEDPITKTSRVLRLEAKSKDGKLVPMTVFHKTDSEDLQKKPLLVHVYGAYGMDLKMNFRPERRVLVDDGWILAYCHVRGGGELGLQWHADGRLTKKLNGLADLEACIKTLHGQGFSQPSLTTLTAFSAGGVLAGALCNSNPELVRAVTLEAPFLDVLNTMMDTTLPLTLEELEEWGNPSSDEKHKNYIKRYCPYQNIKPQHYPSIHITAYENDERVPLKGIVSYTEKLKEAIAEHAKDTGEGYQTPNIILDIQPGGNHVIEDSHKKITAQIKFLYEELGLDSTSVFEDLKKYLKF
Numbers without * were called inactive.

Screening Cn1c(Cl)c(/C=N/OC(=O)c2ccccc2Cl)c2ccccc21 returned CHOP inh 66.0, CSC inhib 0.8, Beta cell apopt -6.0, T cruzi inh -5.0, NR3A LBD binder -3.9 and PREPL inh 12.1.
`O=C(Nc1ccc(C(=O)NCCCN2CCN(c3ccccc3)CC2)cc1)C1=CSCCO1` gave CSC inhib -6.3, T cruzi inh -0.8, NR3A LBD binder -19.4 and PREPL inh 21.6.
For Cn1c(-c2ccc(Br)o2)nc2ccccc21 the results were CHOP inh 40.5, CSC inhib 28.7, Beta cell apopt 30.2, T cruzi inh 14.7, NR3A LBD binder -8.3 and PREPL inh 6.7.
For Cc1[nH]c2ccccc2c1CN1CCN(c2ccccn2)CC1 the results were CHOP inh -32.0, CSC inhib -10.0, Beta cell apopt 92.3*, T cruzi inh 78.4*, NR3A LBD binder -0.6 and PREPL inh -4.0.
For COc1ccc(NC(C)C(=O)N/N=C/c2ccccc2OCc2ccc(Br)cc2)cc1 (configuration not stated) the results were CHOP inh 28.2, CSC inhib -7.8, Beta cell apopt -1.9, T cruzi inh 7.7, NR3A LBD binder -2.5 and PREPL inh 22.9.
C/C(=N\NC(=O)c1csc(C)c1C)c1ccc(C)s1 was read as CHOP inh -10.3, CSC inhib 3.9, Beta cell apopt 0.2, T cruzi inh -0.1, NR3A LBD binder 14.8* and PREPL inh -1.7.
O=[N+]([O-])c1cc([N+](=O)[O-])c2n[nH]c(-c3ccccc3)c2c1 was read as CHOP inh 71.8*, CSC inhib 4.0, Beta cell apopt 14.3, T cruzi inh 71.1*, NR3A LBD binder -1.7 and PREPL inh 1.4.
For CC(C(=O)Nc1ccc(N2CCOCC2)cc1)N1C(=O)NC(C)(C)C1=O (configuration not stated) the results were CSC inhib 0.4, Beta cell apopt -5.2, NR3A LBD binder -1.6 and PREPL inh 3.2.
Screening COc1ccc(CCn2c(=N)c(C(=O)NCCN3CCOCC3)cc3c(=O)n4ccccc4nc32)cc1OC returned CSC inhib -6.8, Beta cell apopt -1.1, T cruzi inh 12.5, NR3A LBD binder 14.8* and PREPL inh 12.6.
`CCOc1ccc(CCNC(=O)C2CCCN(c3nn4c(=O)cc(C)nc4s3)C2)cc1OCC` (configuration not stated) gave CHOP inh 44.8, CSC inhib 5.2, Beta cell apopt -3.9, T cruzi inh 7.1, NR3A LBD binder 0.9 and PREPL inh 0.2.
Cc1cccc(Nc2nc(N)c([N+](=O)[O-])c(N3CCCC(C)C3)n2)c1 (configuration not stated) was read as CHOP inh 102.8*, CSC inhib 44.9, Beta cell apopt 5.3, T cruzi inh 2.4, NR3A LBD binder 0.2 and PREPL inh 7.9.
Cc1nn(C(C)C(=O)NCc2ccco2)c(C)c1[N+](=O)[O-] (configuration not stated) was read as CHOP inh -2.8, CSC inhib -3.2, Beta cell apopt -2.6, T cruzi inh 4.2, NR3A LBD binder 0.6 and PREPL inh -9.2.
`Cc1cc(NC(=O)COC(=O)C(Nc2ccc(C(F)(F)F)cc2Cl)C(C)C)no1` (configuration not stated) gave CHOP inh 101.8*, CSC inhib 55.3, Beta cell apopt -5.1, T cruzi inh 6.8, NR3A LBD binder 5.6 and PREPL inh 5.8.
CC(C)(C)c1cc(C(F)(F)F)nc(SCCCNC(=O)c2ccco2)n1 was read as CHOP inh 86.3*, CSC inhib -8.8, Beta cell apopt 6.1, T cruzi inh 14.8, NR3A LBD binder 1.4 and PREPL inh -2.2.
`O=c1c2[nH]c3ccc(Br)cc3c2ncn1Cc1ccncc1` gave CHOP inh 3.7, CSC inhib -13.2, Beta cell apopt -4.5, T cruzi inh -8.8, NR3A LBD binder -0.2 and PREPL inh -20.4.
Screening COc1ccc(-n2c(N)c(C(=O)NCc3ccco3)c3nc4ccccc4nc32)cc1 returned CHOP inh -10.0, CSC inhib -5.8, Beta cell apopt -13.6, T cruzi inh -21.3, NR3A LBD binder -6.3 and PREPL inh 8.7.
Screening COc1ccc(C)cc1NS(=O)(=O)c1ccc2c(c1)N(C)CCO2 returned CSC inhib -5.1, Beta cell apopt 3.5, T cruzi inh -6.0, NR3A LBD binder 17.9* and PREPL inh 11.8.
`COC(=O)c1ccc2nc(-c3cccc(N)c3)cn2c1` gave CHOP inh 79.8*, CSC inhib -2.1, Beta cell apopt 1.9, T cruzi inh -3.1, NR3A LBD binder -4.8 and PREPL inh 1.6.
Screening CSc1cccc(NC(=O)/C=C/c2ccccc2)c1 returned CHOP inh 51.3, CSC inhib 24.7, Beta cell apopt 2.1, T cruzi inh 0.6, NR3A LBD binder 17.3* and PREPL inh 12.2.
Cc1ccc(C(=O)c2cc([N+](=O)[O-])ccc2N2CCCCC2)c(C)c1 was read as CHOP inh -32.8, CSC inhib -5.0, Beta cell apopt 65.1, T cruzi inh 4.3, NR3A LBD binder -3.1 and PREPL inh 8.8.
COC(C(=O)N1CCC(CCC(=O)Nc2ccccc2)CC1)c1ccccc1 (configuration not stated) was read as CSC inhib -1.3, Beta cell apopt -0.8, T cruzi inh 5.8, NR3A LBD binder -1.1 and PREPL inh -1.4.
For Cc1oc(-c2ccccc2)cc1C(=O)NC1CCN(Cc2ccccc2)CC1 the results were CHOP inh 8.8, CSC inhib -2.7, T cruzi inh 45.5, NR3A LBD binder -0.6 and PREPL inh -3.1.
`CCOC(=O)c1sc(NC(=O)CSc2ccccn2)c(C#N)c1C` gave CHOP inh 78.6*, CSC inhib -3.7, T cruzi inh -8.7, NR3A LBD binder 6.5 and PREPL inh -3.3.
For CC(C)CN(C(=O)Cn1c(C(F)(F)F)nc2ccccc21)c1c(N)n(Cc2ccccc2)c(=O)[nH]c1=O the results were NR3A LBD binder 0.3.
Screening Cc1cccc(NS(=O)(=O)c2c(C(=O)N3CCOCC3)c(C)n(C)c2C)c1C returned CSC inhib -5.7, Beta cell apopt -9.9, T cruzi inh -16.4, NR3A LBD binder -4.1 and PREPL inh 5.2.
CCN(CC(=O)Nc1ccc(NC(C)=O)cc1)C(=O)/C=C/c1cn(-c2ccccc2)nc1-c1ccc(F)cc1 was read as CSC inhib -13.2, T cruzi inh -1.8, NR3A LBD binder 13.7* and PREPL inh -3.6.
O=C(CN1C(=O)NC(Cc2ccccc2)C1=O)Nc1ccc(OC(F)(F)F)cc1 (configuration not stated) was read as Beta cell apopt 0.9, NR3A LBD binder 15.2* and PREPL inh -2.4.
For CCSc1nnc(NC(=O)c2cc(-c3ccc(C)c(C)c3O)n[nH]2)s1 the results were CHOP inh 87.6*, T cruzi inh -7.9 and NR3A LBD binder 0.3.
`Cc1ccc(NC(=O)Cc2ccc3c(c2)CCCC3)cc1C` gave CHOP inh 72.4*, CSC inhib -1.6, Beta cell apopt -6.8, T cruzi inh 23.7, NR3A LBD binder -4.7 and PREPL inh 13.6.

High-throughput results from PubChem BioAssay.
